Source: ChEMBL document CHEMBL4038284, “Synthesis of novel quinoline-based 4,5-dihydro-1H-pyrazoles as potential anticancer, antifungal, antibacterial and antiprotozoal agents” (Eur J Med Chem, 2017)
In brackets after ≈: the same amount, converted by molar mass.

Key:
Cryptococcus neoformans [1] = assay: Growth inhibition of Cryptococcus neoformans ATCC 32264 at 250 ug/ml incubated for 48 hrs under dark condition by broth microdilution method relative to control; format: functional; conditions: ATCC 32264, 48 h, read-out: GI
Summary of the method: (§1)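 CLSI M27-A3 broth microdilution in RPMI-1640, DMSO ≤1%. Inoculum 1-5 × 10^3 CFU/mL. Incubated 48 h at 30 °C, dark. % inhibition = 100 − (OD405 test − sterility control)/(OD405 growth control − sterility control), with growth and sterility control wells. Triplicate.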

Cryptococcus neoformans [2] = assay: Antifungal activity against Cryptococcus neoformans ATCC 32264 incubated for 48 hrs under dark condition by broth microdilution method; format: functional; conditions: ATCC 32264, 48 h
Summary of the method: (§2)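 CLSI M27-A3 broth microdilution in RPMI-1640, DMSO ≤1%, compounds at 250-0.98 µg/mL final. Inoculum 1-5 × 10^3 CFU/mL. Incubated 48 h at 30 °C in a moist dark chamber, read at OD405. MIC80 and MIC50 taken from % inhibition dose-response curves (mean ± SEM, triplicate). Amphotericin B was the positive control.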

Cryptococcus neoformans [3] = assay: Growth inhibition of Cryptococcus neoformans ATCC 32264 at 31.25 ug/ml incubated for 48 hrs under dark condition by broth microdilution method relative to control; format: functional; conditions: ATCC 32264, 48 h, read-out: GI; summary of the method: as §1
U-937 = assay: Cytotoxicity against human U937 cells after 72 hrs by MTT assay; format: cell-based; conditions: u-937, 72 h
Summary of the method: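 Exponentially growing U-937 at 1 × 10^5 cells/mL in RPMI-1640 with 10% FBS were exposed to 200, 50, 12.5 and 3.125 µg/mL for 72 h at 37 °C, 5% CO2. MTT for 3 h, stopped with isopropanol/SDS, formazan read at 570 nm, blank-corrected. LC50 by Probit from % viability against untreated cells. Triplicate, at least two independent experiments.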

Staphylococcus aureus [4] = assay: Antibacterial activity against vancomycin-intermediate Staphylococcus aureus after 24 hrs by resazurin dye based microdilution assay; format: functional
Summary of the method: (§3)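 MIC taken as the lowest concentration giving visible inhibition and/or by resazurin (1 mg/mL). Gentamicin was the control. Run in duplicate, repeated at least three times.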

Candida albicans [5] = assay: Growth inhibition of Candida albicans ATCC 10231 at 62.5 ug/ml incubated for 48 hrs under dark condition by broth microdilution method relative to control; format: functional; conditions: ATCC 10231, 48 h, read-out: GI; summary of the method: as §1
Cryptococcus neoformans [6] = assay: Growth inhibition of Cryptococcus neoformans ATCC 32264 at 125 ug/ml incubated for 48 hrs under dark condition by broth microdilution method relative to control; format: functional; conditions: ATCC 32264, 48 h, read-out: GI; summary of the method: as §1
Candida albicans [7] = assay: Growth inhibition of Candida albicans ATCC 10231 at 15.62 ug/ml incubated for 48 hrs under dark condition by broth microdilution method relative to control; format: functional; conditions: ATCC 10231, 48 h, read-out: GI; summary of the method: as §1
Cryptococcus neoformans [8] = assay: Growth inhibition of Cryptococcus neoformans ATCC 32264 at 62.5 ug/ml incubated for 48 hrs under dark condition by broth microdilution method relative to control; format: functional; conditions: ATCC 32264, 48 h, read-out: GI; summary of the method: as §1
Candida albicans [9] = assay: Growth inhibition of Candida albicans ATCC 10231 at 125 ug/ml incubated for 48 hrs under dark condition by broth microdilution method relative to control; format: functional; conditions: ATCC 10231, 48 h, read-out: GI; summary of the method: as §1
Klebsiella pneumoniae [10] = assay: Antibacterial activity against ESBL positive Klebsiella pneumoniae ATCC 700603 after 24 hrs by resazurin dye based microdilution assay; format: functional; conditions: Klebsiella pneumoniae, 700603, 24 h; summary of the method: as §3
Leishmania panamensis = assay: Antileshmanial activity against EpiR/GFP fused Leishmania panamensis MHOM/CO/87/UA140 intracellular amastigotes infected in human […] cells after 72 hrs by flow cytometric method; format: functional, cell-based; conditions: MHOM/CO/87/UA140, 72 h
Summary of the method: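 PMA-treated U-937 cells (3 × 10^5 cells/mL) infected with stationary-phase GFP L. panamensis promastigotes (15:1), 3 h at 34 °C, then washed. After 24 h, compounds added at 50, 12.5, 3.125 and 0.78 µg/mL for 72 h at 37 °C. EC50 by Probit; triplicate, two experiments.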

Staphylococcus aureus [11] = assay: Antibacterial activity against methicillin-resistant Staphylococcus aureus ATCC 43300 after 24 hrs by resazurin dye based microdilution assay; format: functional; conditions: ATCC 43300, 24 h
Summary of the method: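 Broth microdilution in Mueller Hinton broth, inoculum 5 × 10^5 – 8 × 10^5. Compound stocks diluted in MHB with 5% DMSO and 0.1% Tween 80. Incubation 24 h at 35-37 °C. MIC is the lowest concentration with visible growth inhibition and/or by resazurin (1 mg/mL) read-out. Gentamicin as control. Run in duplicate, replicated at least three times.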

Candida albicans [12] = assay: Growth inhibition of Candida albicans ATCC 10231 at 7.8 ug/ml incubated for 48 hrs under dark condition by broth microdilution method relative to control; format: functional; conditions: ATCC 10231, 48 h, read-out: GI; summary of the method: as §1
Pseudomonas aeruginosa = assay: Antibacterial activity against Pseudomonas aeruginosa ATCC 27853 after 24 hrs by resazurin dye based microdilution assay; format: functional; conditions: ATCC 27853, 24 h; summary of the method: as §3
Trypanosoma cruzi = assay: Antitrypanosomal activity against Trypanosoma cruzi Tulahuen intracellular amastigote harboring LacZ infected in human U937 cells after 72 hrs by CPRG/Nonidet reagent based spectrophotometric method; format: functional, cell-based; conditions: U-937, 72 h
Summary of the method: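 U-937 cells at 2.5 × 10^5 cells/mL in RPMI-1640 with 10% serum and 0.1 µg/mL PMA were infected with β-galactosidase-transfected Tulahuen epimastigotes at 5 parasites per cell. Infected cells were exposed to 50, 12.5, 3.125 and 0.78 µg/mL for 72 h. CPRG (100 uM) and 0.1% Nonidet P-40 were added for 3 h, read at 570 nm. EC50 by Probit. Triplicate, at least two experiments; benznidazole as reference.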

Staphylococcus aureus [13] = assay: Antibacterial activity against methicillin-sensitive Staphylococcus aureus ATCC 25923 after 24 hrs by resazurin dye based microdilution assay; format: functional; conditions: ATCC 25923, 24 h; summary of the method: as §3
Cryptococcus neoformans [14] = assay: Growth inhibition of Cryptococcus neoformans ATCC 32264 at 15.62 ug/ml incubated for 48 hrs under dark condition by broth microdilution method relative to control; format: functional; conditions: ATCC 32264, 48 h, read-out: GI; summary of the method: as §1
Candida albicans [15] = assay: Growth inhibition of Candida albicans ATCC 10231 at 31.25 ug/ml incubated for 48 hrs under dark condition by broth microdilution method relative to control; format: functional; conditions: ATCC 10231, 48 h, read-out: GI; summary of the method: as §1
Cryptococcus neoformans [16] = assay: Growth inhibition of Cryptococcus neoformans ATCC 32264 at 3.4 ug/ml incubated for 48 hrs under dark condition by broth microdilution method relative to control; format: functional; conditions: ATCC 32264, 48 h, read-out: GI
Candida albicans [17] = assay: Growth inhibition of Candida albicans ATCC 10231 at 250 ug/ml incubated for 48 hrs under dark condition by broth microdilution method relative to control; format: functional; conditions: ATCC 10231, 48 h, read-out: GI; summary of the method: as §1
Candida albicans [18] = assay: Growth inhibition of Candida albicans ATCC 10231 at 3.4 ug/ml incubated for 48 hrs under dark condition by broth microdilution method relative to control; format: functional; conditions: ATCC 10231, 48 h, read-out: GI
Plasmodium falciparum = assay: Antiplasmodial activity against chloroquine-sensitive Plasmodium falciparum 3D7 assessed as reduction in parasitic LDH activity after 48 hrs by Malstat reagent based […] method; format: functional; conditions: 3D7, 48 h
Summary of the method: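 Unsynchronized P. falciparum 3D7 at 0.5% parasitemia and 1% hematocrit in RPMI with 3% Albumax II. Exposed to 100, 25, 6.25 and 1.56 µg/mL for 48 h at 37 °C under 90% N2/5% CO2/5% O2. After three freeze-thaw cycles, LDH measured with Malstat and NBT/PES, 1 h in the dark, read at 650 nm. IC50 by Probit; triplicate, ≥2 experiments.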

Klebsiella pneumoniae [19] = assay: Antibacterial activity against carbapenemase positive Klebsiella pneumoniae BAA 1705 after 24 hrs by resazurin dye based microdilution assay; format: functional; conditions: BAA 1705, 24 h; summary of the method: as §3
Candida albicans [20] = assay: Antifungal activity against Candida albicans ATCC 10231 incubated for 48 hrs under dark condition by broth microdilution method; format: functional; conditions: ATCC 10231, 48 h; summary of the method: as §2
Cryptococcus neoformans [21] = assay: Growth inhibition of Cryptococcus neoformans ATCC 32264 at 7.8 ug/ml incubated for 48 hrs under dark condition by broth microdilution method relative to control; format: functional; conditions: ATCC 32264, 48 h, read-out: GI; summary of the method: as §1
Escherichia coli = assay: Antibacterial activity against Escherichia coli ATCC 25922 after 24 hrs by resazurin dye based microdilution assay; format: functional; conditions: ATCC 25922, 24 h; summary of the method: as §3
Neisseria gonorrhoeae = assay: Antibacterial activity against beta lactamase positive Neisseria gonorrhoeae ATCC 31426 by oxidase test; format: functional
Summary of the method: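 Agar dilution MIC on GC agar with 1% isovitalex containing increasing compound concentrations. Plates inoculated with about 1×10^4 CFU (5 µL). MIC is the lowest concentration that inhibited growth, with growth confirmed by oxidase test. Run in duplicate, repeated at least three times.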

SMILES	inhibition of growth at 250 µg/mL (Cryptococcus neoformans [1]) [%]	MIC50 (Cryptococcus neoformans [2]) [µg/mL]	MIC80 (Cryptococcus neoformans [2]) [µg/mL]	inhibition of growth at 31.25 µg/mL (Cryptococcus neoformans [3]) [%]	LC50 (U-937) [µg/mL]	MIC (Staphylococcus aureus [4]) [µg/mL]	inhibition of growth at 62.5 µg/mL (Candida albicans [5]) [%]	inhibition of growth at 125 µg/mL (Cryptococcus neoformans [6]) [%]	inhibition of growth at 15.62 µg/mL (Candida albicans [7]) [%]	inhibition of growth at 62.5 µg/mL (Cryptococcus neoformans [8]) [%]	inhibition of growth at 125 µg/mL (Candida albicans [9]) [%]	MIC (Klebsiella pneumoniae [10]) [µg/mL]	EC50 (Leishmania panamensis) [µg/mL]	MIC (Staphylococcus aureus [11]) [µg/mL]	inhibition of growth at 7.8 µg/mL (Candida albicans [12]) [%]	MIC (Pseudomonas aeruginosa) [µg/mL]	EC50 (Trypanosoma cruzi) [µg/mL]	MIC (Staphylococcus aureus [13]) [µg/mL]	inhibition of growth at 15.62 µg/mL (Cryptococcus neoformans [14]) [%]	inhibition of growth at 31.25 µg/mL (Candida albicans [15]) [%]	further results
Cc1ccc(C2=NN(c3ccccc3)C(c3cccc(Nc4ccnc5cc(Cl)ccc45)c3)C2)cc1 (stereo not given)	31.5	≥ 250	≥ 250	1.72	1.4 (≈ 2.86 µM)	> 1000	13.1	7.45	7.89	4.01	22.9	> 1000	1.83 (≈ 3.74 µM)	> 1000	2.53	> 1000	1.09 (≈ 2.23 µM)	> 1000	0.86	12	inhibition of growth at 3.4 µg/mL (Cryptococcus neoformans [16]): 0%; inhibition of growth at 250 µg/mL (Candida albicans [17]): 28.3%; inhibition of growth at 3.4 µg/mL (Candida albicans [18]): 2.29%; EC50 (Plasmodium falciparum): 13.5 µg/mL (≈ 27.7 µM); MIC (Klebsiella pneumoniae [19]): > 1000 µg/mL; MIC50 (Candida albicans [20]): ≥ 250 µg/mL; MIC80 (Candida albicans [20]): ≥ 250 µg/mL; inhibition of growth at 7.8 µg/mL (Cryptococcus neoformans [21]): 0%; MIC (Escherichia coli): > 1000 µg/mL; MIC (Neisseria gonorrhoeae): > 1000 µg/mL
O=C(/C=C/c1cccc(Nc2ccnc3cc(Cl)ccc23)c1)c1ccc(Br)cc1	100	125 (≈ 270 µM)	250 (≈ 539 µM)	46.4	0.7 (≈ 1.51 µM)	> 1000	35.3	70.6	32	47.9	47.7	> 1000	0.88 (≈ 1.9 µM)	> 1000	21.1	> 1000	1.35 (≈ 2.91 µM)	> 1000	44.5	28.9	inhibition of growth at 3.4 µg/mL (Cryptococcus neoformans [16]): 34.9%; inhibition of growth at 250 µg/mL (Candida albicans [17]): 58%; inhibition of growth at 3.4 µg/mL (Candida albicans [18]): 15.8%; EC50 (Plasmodium falciparum): 10.3 µg/mL (≈ 22.3 µM); MIC (Klebsiella pneumoniae [19]): > 1000 µg/mL; MIC50 (Candida albicans [20]): 250 µg/mL (≈ 539 µM); MIC80 (Candida albicans [20]): ≥ 250 µg/mL; inhibition of growth at 7.8 µg/mL (Cryptococcus neoformans [21]): 35.1%; MIC (Escherichia coli): > 1000 µg/mL; MIC (Neisseria gonorrhoeae): > 1000 µg/mL
